From ChEMBL document CHEMBL2331391, “Peroxisome proliferator-activated receptor-γ mediates the anti-inflammatory effect of 3-hydroxy-4-pyridinecarboxylic acid derivatives: synthesis and biological evaluation” (Eur J Med Chem, 2013) come the findings set out here.

The source made the active and inactive calls. The calls are words filed in the database; no cut-off is given here.

The nature of series [1]: Antiinflammatory activity in human macrophages assessed as inhibition of LPS-induced TNFalpha release at 10 '-3 uM preincubated for 30 mins before LPS-challenge measured after 24 hrs post challenge by ELISA (reference value: 1682 +/-190 ng/ml). Format: functional, Macrophage. In a few lines: (§1)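 Human blood PBMC-derived macrophages were used after 10 days of culture. Purity >95% (esterase, CD14, morphology). Cells were pretreated 30 min at 37 °C with compound, then given 100 ng/mL LPS (S. enteritidis) for 24 h. TNFα, IL-1β and IL-8 in conditioned medium were measured by ELISA. Working solutions were endotoxin-tested by LAL (<3 pg/mL).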
For orientation: An ELISA detects its analyte on a solid surface through an enzyme-linked reagent.

Series [2] deals with T1, Peroxisome proliferator-activated receptor gamma (Mus musculus) (UniProt P37238).
T1 sequence (whole entry): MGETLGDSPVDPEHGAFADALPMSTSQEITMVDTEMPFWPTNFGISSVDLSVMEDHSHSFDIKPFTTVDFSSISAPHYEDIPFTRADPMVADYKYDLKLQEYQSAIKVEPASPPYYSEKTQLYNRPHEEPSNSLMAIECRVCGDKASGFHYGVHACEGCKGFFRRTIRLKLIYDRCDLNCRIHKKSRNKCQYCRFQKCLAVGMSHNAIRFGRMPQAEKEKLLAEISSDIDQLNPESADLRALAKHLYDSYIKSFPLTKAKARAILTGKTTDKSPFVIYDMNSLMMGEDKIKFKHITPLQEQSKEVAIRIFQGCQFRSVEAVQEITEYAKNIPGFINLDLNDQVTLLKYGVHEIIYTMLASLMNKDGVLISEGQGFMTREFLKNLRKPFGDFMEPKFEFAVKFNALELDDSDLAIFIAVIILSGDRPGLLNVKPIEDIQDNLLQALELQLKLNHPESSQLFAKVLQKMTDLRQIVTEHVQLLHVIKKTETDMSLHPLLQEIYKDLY
Kind of series: Induction of PPAR-gamma promoter activity in mouse CMT93 cells at 10 uM by luciferase reporter gene assay. Format: cell-based. In a few lines:
(§2)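 CMT-93 cells (1×10⁵/well) were transfected with an NF-κB or PPRE luciferase reporter plus CMV-β-Gal. At 24 h they were treated with compound for 30 min, then with 100 ng/mL LPS for 6 h. Cells were lysed in Tris/EDTA/DTT/Triton buffer and supernatant luciferase was read by luminometer. Results are fold over untreated cells.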

Series [3] deals with T1, Peroxisome proliferator-activated receptor gamma (Mus musculus). Kind of series: Induction of PPAR-gamma promoter activity in LPS-stimulated mouse CMT93 cells at 10 uM preincubated for 30 mins before LPS-challenge measured after 6 hrs post challenge by luciferase reporter gene assay. The class given is cell-based. In a few lines: as §2
In general terms: A reporter such as luciferase makes a cellular process visible.

Series [4] in a line: Antiinflammatory activity in human macrophages assessed as inhibition of LPS-induced TNFalpha release at 1 uM preincubated for 30 mins before LPS-challenge measured after 24 hrs post challenge by ELISA (reference value: 1682 +/-190 ng/ml). Format: functional, Macrophage. In a few lines:
as §1

The target of series [5] is Transcription factor p65 (Mus musculus) (UniProt Q04207). Kind of series: Inhibition of LPS-induced p65 NF-kappaB promoter activation in mouse CMT93 cells at 10 uM preincubated for 30 mins before LPS-challenge measured after 6 hrs post challenge by luciferase reporter gene assay. Format: cell-based. In a few lines: as §2
Sequence of Transcription factor p65 (Mus musculus) (Q04207 whole entry): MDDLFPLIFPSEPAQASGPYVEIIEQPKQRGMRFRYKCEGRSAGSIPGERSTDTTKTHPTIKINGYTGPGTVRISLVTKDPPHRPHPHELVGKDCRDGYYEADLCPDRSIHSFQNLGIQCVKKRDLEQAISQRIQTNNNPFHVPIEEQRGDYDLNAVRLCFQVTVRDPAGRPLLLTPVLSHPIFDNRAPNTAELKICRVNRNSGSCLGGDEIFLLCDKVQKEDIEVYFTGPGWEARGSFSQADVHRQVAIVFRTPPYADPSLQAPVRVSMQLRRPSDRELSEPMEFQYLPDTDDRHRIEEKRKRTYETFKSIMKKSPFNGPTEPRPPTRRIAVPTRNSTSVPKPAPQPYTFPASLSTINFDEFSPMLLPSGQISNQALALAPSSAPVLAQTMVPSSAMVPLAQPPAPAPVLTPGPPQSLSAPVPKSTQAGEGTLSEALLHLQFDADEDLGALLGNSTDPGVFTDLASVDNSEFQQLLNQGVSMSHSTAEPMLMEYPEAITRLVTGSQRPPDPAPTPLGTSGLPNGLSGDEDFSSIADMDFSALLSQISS
A short description of series [6]: Antiinflammatory activity in human macrophages assessed as inhibition of LPS-induced TNFalpha release at 5 uM preincubated for 30 mins before LPS-challenge measured after 24 hrs post challenge by ELISA (reference value: 1682 +/-190 ng/ml). Format: functional, Macrophage. The method, boiled down: as §1
Series [7] deals with Macrophage. As to the kind of experiment: Antiinflammatory activity in human macrophages assessed as inhibition of LPS-induced TNFalpha release at 10 uM preincubated for 30 mins before LPS-challenge measured after 24 hrs post challenge by ELISA. The class given is functional, cell-based. The method, boiled down:
as §1

Series [8] can be described thus: Antiinflammatory activity in human macrophages assessed as inhibition of LPS-induced IL8 release at 10 '-3 uM preincubated for 30 mins before LPS-challenge measured after 24 hrs post challenge by ELISA (reference value: 7.86 +/-0.17 ng/ml). Format: functional, Macrophage. The method, boiled down:
as §1

Series [9] can be described thus: Cytotoxicity against human macrophages up to 100 uM after 72 hrs by MTT assay. Format: cell-based. The note with it: macrophage.
Series [10] deals with CMT93. As to the kind of experiment: Increase in ROS production in LPS-stimulated mouse CMT93 cells at 10 uM preincubated for 30 mins before LPS-challenge measured after 24 hrs post challenge by DCFDA fluorescence assay in presence of alpha-tocopherol. The class given is functional, cell-based.
Series [11] deals with Macrophage. As to the kind of experiment: Antiinflammatory activity in human macrophages assessed as inhibition of LPS-induced IL-1beta release at 10 uM preincubated for 30 mins before LPS-challenge measured after 24 hrs post challenge by ELISA. Format: functional, cell-based. The method, boiled down:
as §1

Series [12] deals with Mus musculus. Kind of series: Antiinflammatory activity in DSS-induced C57Bl/6 mouse colitis model assessed as inhibition IL-1beta level in colonic homogenate at 400 mg/kg/day administered intragastrically for 7 days. Format: functional, organism-based. In a few lines:
(§3)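 Male C57Bl/6J mice, 8–10 per group, dosed intragastrically daily for 7 days at 400 mg/kg/day (vehicle 100 µL). From day 2, drinking water carried 3.5% w/vol DSS. Killed 5 days after colitis induction. Full-thickness proximal colon homogenised for MPO activity and IL-1β protein.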

For series [13], the system named is Macrophage. Kind of series: Antiinflammatory activity in human macrophages assessed as inhibition of LPS-induced IL8 mRNA transcript accumulation at 10 uM preincubated for 30 mins before LPS-challenge measured after 24 hrs post challenge by quantitative PCR analysis. The class given is functional, cell-based. In a few lines: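 Monocyte-derived human macrophages were pretreated with 10 µM compound, then stimulated with LPS for 24 h. RNA was extracted and TNFα and IL8 transcripts were quantified by real-time RT-PCR with UPL probes. GAPDH served as reference gene.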

For series [14], the target named is Transcription factor p65 (Mus musculus) (UniProt Q04207). As to the kind of experiment: Inhibition of LPS-induced p65 NF-kappaB phosphorylation in mouse CMT93 cells at 10 uM preincubated for 30 mins before LPS-challenge measured after 6 hrs post challenge by Western blot analysis. The class given is cell-based. In a few lines: (§4)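 CMT-93 cells were pretreated with 10 µM compound and stimulated with LPS for 6 h. Lysates were run on 10% SDS-PAGE and transferred to PVDF. Blots were probed overnight at 4 °C for phospho-p65, IκBα or COX-2 (1:1000), with HRP detection.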

The nature of series [15]: Antiinflammatory activity in human macrophages assessed as inhibition of LPS-induced IL8 release at 10 '-2 uM preincubated for 30 mins before LPS-challenge measured after 24 hrs post challenge by ELISA (reference value: 7.86 +/-0.17 ng/ml). The class given is functional, Macrophage. The method, boiled down:
as §1

Series [16] can be described thus: Antiinflammatory activity in human macrophages assessed as inhibition of LPS-induced TNFalpha release at 100 uM preincubated for 30 mins before LPS-challenge measured after 24 hrs post challenge by ELISA (reference value: 1682 +/-190 ng/ml). Format: functional, Macrophage. The method, boiled down: as §1
Series [17] concerns CMT93. As to the kind of experiment: Increase in ROS production in mouse CMT93 cells at 10 uM measured after 30 mins by DCFDA fluorescence assay (reference value: 2.64 %). The class given is functional, cell-based.
In series [18] the test system is Mus musculus. As to the kind of experiment: Antiinflammatory activity in DSS-induced C57Bl/6 mouse colitis model assessed as inhibition MPO activity in colonic homogenate at 400 mg/kg/day administered intragastrically for 7 days. The note with it: C57Bl/6, po, 168 h, route intragastric. The class given is functional. The method, boiled down: as §3
Series [19] can be described thus: Cytotoxicity against human macrophages at 10 '5 uM after 72 hrs by MTT assay. Format: cell-based. The note with it: macrophage.
Series [20] addresses Transcription factor p65 (Mus musculus) (UniProt Q04207). Kind of series: Inhibition of LPS-induced p65 NF-kappaB activation in mouse CMT93 cells assessed as inhibition of in IkBalpha degradation at 10 uM preincubated for 30 mins before LPS-challenge measured after 6 hrs post challenge by Western blot analysis. Format: cell-based. The method, boiled down:
as §4

Turning to `C[n+]1ccc(C(=O)O)c(O)c1.[Cl-]`, the Activity in [1] was 1689 ng/mL; in series [4], 1651 ng/mL; in [6], 1738 ng/mL; in series [8], 7.98 ng/mL; in series [9] it was “Non-toxic”; in series [15] it was 7.56 ng/mL. For the same molecule, the figures for the Activity in series [16] and in series [19] were 1069 ng/mL and “Toxic”, respectively. For the same molecule, the result in series [2], in series [3] and in [17] was Active. Further, the inhibition entry in series [5], in series [7], in series [11], in [12], in series [13] and in series [14] was “Active” each time. In addition, the inhibition result in series [20] was “Active”. Besides, the outcome in series [10] was inactive. In addition, the inhibition in vivo at 400 mg/kg/day in series [18] was found to be 56%.

A word on the inhibition in vivo: it is how much of the control response was suppressed.
